ERp5 block = inhibitors of ERp5-driven insulin aggregation, primary screen, biochemical, turbidity, absorbance 650 nm, single point | inhibition, % at 9.99 µM | 90 min | Protein disulfide-isomerase A6 (Homo sapiens), Q15084 | AID 651711, 2012 | actives 0.05% (n = 350,000);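 active = mean replicate inhibition above about 25%, with every replicate also reaching it, limit read from the data, passing the limit was not always enough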
PDI turbidity = inhibitors of human PDI, primary screen, biochemical, turbidity, single point, plate reader; Protein disulfide-isomerase (Homo sapiens), P07237; PDI insulin aggregation turbidity, A650, 90 min; inhibition, % at 10 µM; actives 0.052% (n = 350,000); AID 588391, 2011;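 active = mean inhibition across replicates of 30% or more, whatever share of single replicates reach that level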
Target sequence (P07237 whole entry, looked up): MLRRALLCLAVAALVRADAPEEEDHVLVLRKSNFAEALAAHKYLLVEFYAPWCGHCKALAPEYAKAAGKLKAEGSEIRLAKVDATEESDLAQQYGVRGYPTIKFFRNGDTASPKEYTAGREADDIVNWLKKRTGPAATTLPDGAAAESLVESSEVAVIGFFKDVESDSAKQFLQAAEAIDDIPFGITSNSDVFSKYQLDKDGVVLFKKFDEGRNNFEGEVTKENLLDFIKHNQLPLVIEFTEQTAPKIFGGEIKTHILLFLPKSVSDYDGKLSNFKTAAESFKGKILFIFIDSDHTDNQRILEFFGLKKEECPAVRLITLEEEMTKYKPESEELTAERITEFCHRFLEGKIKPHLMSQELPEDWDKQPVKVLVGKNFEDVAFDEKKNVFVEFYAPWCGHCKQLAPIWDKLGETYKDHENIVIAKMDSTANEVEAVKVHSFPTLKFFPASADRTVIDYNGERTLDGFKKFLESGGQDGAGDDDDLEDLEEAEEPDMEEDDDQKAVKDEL
Tb MetRS inh = T. brucei MetRS inhibitors, primary screen, biochemical, luminescence | purified T. brucei MetRS, ATP depletion, Kinase-Glo luminescence | actives 0.4% (n = 360,000) | AID 624268, 2012 | methionyl-tRNA synthetase (Trypanosoma brucei brucei) | inhibition, % at 11.9 µM;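 active = inhibition above a per-plate cutoff of the control wells' mean inhibition plus 3 SD, cut at about 5.5% in these data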;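 note: 0% = DMSO wells median and 100% = median of wells with control inhibitor compound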
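Assay system: T. brucei methionyl-tRNA synthetase, purified | Medium: HEPES buffer with MgCl2, KCl, DTT, spermine, BSA, pyrophosphatase | Compound: 11.9 µM single point | Incubation: 15 min enzyme-compound preincubation, 2 h reaction, 10 min detection, 25 °C | Measured by: Kinase-Glo luciferase luminescence reporting remaining unconsumed ATP | Measure: % inhibition normalized to control-well medians | Replication: Singlicate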
TbMetRS confirm = T. brucei MetRS inhibitors, confirmation, biochemical, luminescence | actives 93% (n = 1,400) | AID 624412, 2012 | inhibition, % at 11.9 µM | T. brucei MetRS enzyme, luminescence (ATP depletion) | shares compounds with Tb MetRS inh; in the data active = inhibition above about 7%
Jurkat tox = Jurkat T cell cytotoxicity, cytotoxicity control for T. brucei MetRS inhibitor project, luminescence, high throughput; actives 12% (n = 1,400); AID 624413, 2012; Jurkat cells viability, ATP luminescence; inhibition, % at 8.3 µM; shares compounds with Tb MetRS inh; in the data active = inhibition above about 15%;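 note: 0% = vehicle and 100% = reference inhibitor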
Tb MetRS inh FP = T. brucei MetRS inhibitors, orthogonal assay for T. brucei MetRS inhibitor project, biochemical, fluorescence polarization | shares compounds with Tb MetRS inh | purified T. brucei MetRS | inhibition, % at 11.9 µM | actives 44% (n = 1,400) | AID 651607, 2012; in the data active = inhibition above about 17%;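 note: 0% = vehicle wells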
The depositor's hits bear a star; · = no result shown; ! = a repeat was not active. Hits are enriched below; roughly 0.4% of the tested compounds scored in any of these assays.

SMILES	ERp5 block	PDI turbidity	Tb MetRS inh	TbMetRS confirm	Jurkat tox	Tb MetRS inh FP
Cn1c(NCc2cc(Br)ccc2O)nc2ccccc21	·	-1	41*	58*	6	24*
c1ccc2c(CCNc3ncnc4nc[nH]c34)cccc2c1	·	-1	43*	58*	10	35*
CCOC(=O)c1ccc(-c2ccc(/C=N/NC(=O)Cc3nnc(N)s3)o2)cc1	2	-5	0	·	·	·
CCC(=O)N(C)C[C@@H]1Oc2cc(-c3ccc(C#N)cc3)ccc2S(=O)(=O)N([C@@H](C)CO)C[C@H]1C	18	·	·	·	·	·
O=C(NC1CCCCC1)N1CCC(c2nc3ccc(Cl)cc3[nH]2)CC1	·	-2	7.8*	12*	12	6
COc1ccc(NC(=O)C[C@H]2C(=O)N(Cc3cccnc3)C[C@@H]2Cc2ccccc2)cc1	1	0	1	·	·	·
CCO[C@H]1OC(C(=O)NCc2nc3ccccc3[nH]2)=C[C@@H](c2ccccc2)[C@@H]1CCCO	-3	0	1	·	·	·
N=c1n(Cc2ccccc2)c2ccccc2n1CC(O)COc1ccc(Cl)cc1Cl (configuration not stated)	0	3	10*	19*	77*	9
COc1cccc(S(=O)(=O)Nc2ccc3c(c2)OC[C@H](C)NC[C@@H](C)[C@@H](OC)CN(C)C3=O)c1	3	·	·	·	·	·
Cn1cc(S(=O)(=O)N2CCOCC2)cc1C(=O)NCc1ccc(Cl)cc1	0	·	36*	51*	-2	28*
Cc1ccc(C)c(NC(=O)CCC(=O)N/N=C/c2cccnc2)c1	-19	-3	-1	·	·	·
Cc1ccc(NC(=O)CN(C)C(=O)c2cc(S(=O)(=O)N(C)C)ccc2N2CCCC2)cc1	-6	20	49*	78*	5	52*
CO[C@H]1CN(C)C(=O)c2ccc(NC(=O)C3CCOCC3)cc2OC[C@@H](C)N(Cc2nccs2)C[C@H]1C	-5	·	·	·	·	·
O=S(=O)(N[C@H]1CC[C@@H](CCn2cc(-c3ccccc3F)nn2)O[C@@H]1CO)c1ccc(Cl)cc1	1	·	·	·	·	·
C=CCc1cccc(CNc2nc3ccccc3n2CCN2CCOCC2)c1O	·	-13	3	·	·	·
O=C(Nc1ccccc1)Nc1ccc(S(=O)(=O)N2CCCCC2)cc1	·	5	7.8*	15*	7	23*
C=CCNC(=S)NNC(=O)c1ccccc1	·	7	-1	·	·	·
C[C@]12CC[C@@H]3c4ccc(OS(=O)(=O)O)cc4CC[C@H]3[C@@H]1CCC2=O	4	5	0	·	·	·
COc1ccc(C2CC(c3ccc(Cl)cc3Cl)Nc3nc(N)nn32)cc1 (configuration not stated)	-3	·	7.5*	14*	-4	0
Cc1ccc(C)c(OCc2nnc(N)s2)c1	·	25	-2	·	·	·
Cc1noc(C)c1S(=O)(=O)Nc1ccc2c(c1)C(=O)N([C@H](C)CO)C[C@@H](C)[C@H](CN(C)S(=O)(=O)c1ccccc1)O2	10	·	·	·	·	·
COc1ccc(C2CC(c3ccc(Cl)cc3Cl)n3nc(N)nc3N2)cc1 (configuration not stated)	0	·	0	·	·	·
CCS(=O)(=O)NCC[C@H]1CC[C@H](NC(=O)C2CC2)[C@H](CO)O1	1	·	·	·	·	·
O=C(CCCSc1ccc(Cl)cc1)Nc1ccccc1O	·	6	18*	38*	12	24*
CCOC(=O)c1ccc2c(c1)NCc1cccc(OC)c1O2	1	-5	5.8*	11*	11	9
SMILES	ERp5 block	PDI turbidity	Tb MetRS inh	TbMetRS confirm	Jurkat tox	Tb MetRS inh FP
COC(=O)c1cc(-c2ccc(Br)cc2)n[nH]1	·	-4	10*	28*	-5	12
Cc1cccc(Oc2ccc(S(=O)(=O)N3CCCCC3)cc2N)c1	-2	1	0	·	·	·
CC(C)NC(=O)Nc1ccc2c(c1)C(=O)N(C)[C@H]1CC[C@H](CC(=O)Nc3ccccc3Cl)O[C@@H]1CO2	5	·	·	·	·	·
O=C(Nc1ccc(Cl)cc1)Nc1nnc(CSCc2ccccc2Cl)s1	-1	8	-1	·	·	·
NS(=O)(=O)c1cccc(NC(=O)CCSc2ccccc2Cl)c1	-2	3	0	·	·	·
Cc1ccc(S(=O)(=O)N2CCN(c3ccc(S(=O)(=O)N4CCOCC4)cn3)CC2)cc1	·	-4	-2	·	·	·
N#C/C(=C/c1cccc(O)c1)C(=O)NCc1ccc(Cl)cc1	-1	2	0	·	·	·
OCC1(CCc2ccccc2)CCN(C/C=C/c2ccccc2)CC1	2	0	0	·	·	·
COCCCn1c(Cc2csc(Nc3ccccc3)n2)nnc1SCC(N)=O	·	-3	0	·	·	·
CCO[C@@H]1OC(C(=O)NCc2nc3ccccc3[nH]2)=C[C@H](c2csc3ccccc23)[C@H]1CCCO	7	9	86*	93*	3	97*
Brc1ccc2[nH]c3nc(SCCN4CCOCC4)nnc3c2c1	-6	2	16*	33*	15*!	23*!
Cc1ccccc1S(=O)(=O)N1CCCCN2[C@H](C1)[C@H](c1ccc(-c3cccc(F)c3)cc1)[C@@H]2CO	0	·	·	·	·	·
Nc1nc2ccccc2n1CCOc1ccc(Br)cc1	3	2	37*	51*	19*	34*
O=C(O)C[C@@H]1C[C@@H]2c3cc(NS(=O)(=O)c4ccccc4)ccc3O[C@@H]2[C@H](CO)O1	-4	·	·	·	·	·
C[C@H](CO)N1C[C@H](C)[C@H](CN(C)C(=O)Nc2ccc(C(F)(F)F)cc2)Oc2ccc(NS(=O)(=O)c3cccs3)cc2CC1=O	16	·	·	·	·	·
O=C(C[C@@H]1C=C[C@@H](NC(=O)C2CCC2)[C@H](CO)O1)NCCCN1CCOCC1	3	·	·	·	·	·
O=S(=O)(Nc1cc2nc3ccccc3nc2n1Cc1ccccc1)c1ccc(Cl)cc1	0	4	32*	96*	2	76*
COCC#Cc1cnc2c(c1)C(=O)N([C@@H](C)CO)C[C@H](C)[C@H](CN(C)C(=O)c1cccc(F)c1)O2	2	·	·	·	·	·
CSC[C@H]1CN(Cc2cccnc2)C(=O)[C@@H]1CC(=O)Nc1ccc(Br)cc1	3	3	69*	82*	-7	51*
COCCNC(=O)c1cc2c(c(-c3cccc(-c4ccc(C#N)cc4)c3)n1)[C@H](CCO)N(C(=O)CC1CC1)C2	-2	·	·	·	·	·
COCC(=O)N(C)C[C@@H]1Oc2ncc(-c3ccccc3F)cc2C(=O)N([C@H](C)CO)C[C@H]1C	0	·	·	·	·	·

High-throughput results from PubChem BioAssay.
